Data from ChEMBL document CHEMBL5661979, “Pharmacological inhibition of BMK1 suppresses tumor growth through promyelocytic leukemia protein” (Cancer Cell, 2010).
pIC50: −log10 of the molar value.

Assays:
[1] = Inhibition of CK1g1/g2/g3 in human HeLa cells lysate pre incubated for 15 mins followed by ADP acyl phosphate probe addition and measured after 10 mins by LC-MS/MS analysis; assay type: subcellular
[2] = molecular target: Serine/threonine-protein kinase WNK1 (Homo sapiens, UniProt Q9H4A3); experiment: Inhibition of Wnk1 in human HeLa cells lysate at 10 uM pre incubated for 15 mins followed by ATP acyl phosphate probe addition and measured after 10 mins by LC-MS/MS analysis relative to control; assay type: subcellular; conditions: time 25.0 min
[3] = molecular target: Mitogen-activated protein kinase kinase kinase 4 (Homo sapiens, UniProt Q9Y6R4); experiment: Inhibition of MAP3K4 in human HeLa cells lysate at 2 uM pre incubated for 15 mins followed by ATP acyl phosphate probe addition and measured after 10 mins by LC-MS/MS analysis relative to control; assay type: subcellular; conditions: time 25.0 min
[4] = molecular target: Tyrosine-protein kinase receptor UFO (Homo sapiens) (UniProt P30530); experiment: Inhibition of AXL in human HeLa cells lysate at 10 uM pre incubated for 15 mins followed by ADP acyl phosphate probe addition and measured after 10 mins by LC-MS/MS analysis relative to control; assay type: subcellular; conditions: time 25.0 min
Method in brief: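 KiNativ-type profiling in HeLa lysate (5 mg/mL total protein). Lysate preincubated 15 min with inhibitor at 50, 10, 2, 0.8 or 0 μM, then ATP or ADP acylphosphate probe added (5 μM final) for 10 min. Reaction stopped with urea and analysed by targeted MS, using up to four fragment ions per kinase peptide-probe conjugate. % inhibition calculated against untreated lysate. Duplicate reactions.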

[5] = Toxicity in C57Bl/6 mouse assessed as effect on sodium level at 50 mg/kg, ip for 14 days (reference value: 156 mM); assay type: organism-based; conditions: in vivo, 336 h, time 14 day
[6] = molecular target: Ribosomal protein S6 kinase alpha-3 (Homo sapiens, UniProt P51812); experiment: Inhibition of RSK2 domain 1 active form in human HeLa cells lysate at 2 uM pre incubated for 15 mins followed by ATP acyl phosphate probe addition and measured after 10 mins by LC-MS/MS analysis relative to control; assay type: subcellular; conditions: time 25.0 min
[7] = molecular target: T1, Serine/threonine-protein kinase TAO2 (Homo sapiens) (UniProt Q9UL54); experiment: Inhibition of TAO2 in human HeLa cells lysate at 50 uM pre incubated for 15 mins followed by ATP acyl phosphate probe addition and measured after 10 mins by LC-MS/MS analysis relative to control; assay type: subcellular; conditions: time 25.0 min
T1 sequence (whole entry): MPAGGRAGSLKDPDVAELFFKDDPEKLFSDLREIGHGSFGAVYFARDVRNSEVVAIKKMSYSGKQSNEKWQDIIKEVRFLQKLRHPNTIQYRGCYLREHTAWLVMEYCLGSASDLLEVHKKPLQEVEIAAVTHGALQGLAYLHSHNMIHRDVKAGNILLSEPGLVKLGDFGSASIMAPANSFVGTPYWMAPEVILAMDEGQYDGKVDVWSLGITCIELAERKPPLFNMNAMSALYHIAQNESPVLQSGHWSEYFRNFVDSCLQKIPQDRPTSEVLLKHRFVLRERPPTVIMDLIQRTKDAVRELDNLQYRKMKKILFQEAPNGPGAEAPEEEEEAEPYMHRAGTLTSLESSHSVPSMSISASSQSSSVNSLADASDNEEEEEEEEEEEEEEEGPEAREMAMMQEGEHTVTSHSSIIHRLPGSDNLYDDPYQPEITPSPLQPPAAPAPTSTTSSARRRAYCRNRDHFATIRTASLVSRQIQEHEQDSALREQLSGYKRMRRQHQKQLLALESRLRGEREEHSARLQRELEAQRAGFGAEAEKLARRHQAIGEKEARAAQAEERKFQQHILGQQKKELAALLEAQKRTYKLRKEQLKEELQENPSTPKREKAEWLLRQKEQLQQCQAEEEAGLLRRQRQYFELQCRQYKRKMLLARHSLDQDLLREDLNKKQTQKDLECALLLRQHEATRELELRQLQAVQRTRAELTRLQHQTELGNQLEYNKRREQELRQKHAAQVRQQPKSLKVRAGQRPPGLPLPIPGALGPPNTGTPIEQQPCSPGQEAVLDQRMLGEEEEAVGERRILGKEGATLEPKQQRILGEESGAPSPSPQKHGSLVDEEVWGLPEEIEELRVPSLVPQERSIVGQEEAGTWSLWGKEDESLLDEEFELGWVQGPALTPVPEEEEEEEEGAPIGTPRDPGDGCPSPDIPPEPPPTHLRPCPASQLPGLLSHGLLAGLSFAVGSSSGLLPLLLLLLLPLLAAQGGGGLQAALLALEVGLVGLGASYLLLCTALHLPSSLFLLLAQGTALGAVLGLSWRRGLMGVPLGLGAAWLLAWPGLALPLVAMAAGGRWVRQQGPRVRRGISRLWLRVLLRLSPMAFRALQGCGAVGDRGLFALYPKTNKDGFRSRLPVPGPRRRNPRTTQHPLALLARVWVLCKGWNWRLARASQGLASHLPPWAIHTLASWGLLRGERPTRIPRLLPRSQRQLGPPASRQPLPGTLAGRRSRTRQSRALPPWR

[8] = molecular target: Mitogen-activated protein kinase kinase kinase 8 (Homo sapiens, UniProt P41279); experiment: Inhibition of COT in human HeLa cells lysate pre incubated for 15 mins followed by ADP acyl phosphate probe addition and measured after 10 mins by LC-MS/MS analysis; assay type: subcellular
[9] = molecular target: Serine/threonine-protein kinase D2 (Homo sapiens, UniProt Q9BZL6); experiment: Inhibition of PKD2 in human HeLa cells lysate pre incubated for 15 mins followed by ADP acyl phosphate probe addition and measured after 10 mins by LC-MS/MS analysis; assay type: subcellular
[10] = molecular target: Eukaryotic elongation factor 2 kinase (Homo sapiens) (UniProt O00418); experiment: Inhibition of EEF2K in human HeLa cells lysate at 2 uM pre incubated for 15 mins followed by ATP acyl phosphate probe addition and measured after 10 mins by LC-MS/MS analysis relative to control; assay type: subcellular; conditions: time 25.0 min
[11] = molecular target: MAP/microtubule affinity-regulating kinase 3 (Homo sapiens, UniProt P27448); experiment: Inhibition of MARK3 in human HeLa cells lysate at 50 uM pre incubated for 15 mins followed by ATP acyl phosphate probe addition and measured after 10 mins by LC-MS/MS analysis relative to control; assay type: subcellular; conditions: time 25.0 min
[12] = molecular target: Serine/threonine-protein kinase Nek1 (Homo sapiens, UniProt Q96PY6); experiment: Inhibition of NEK1 in human HeLa cells lysate pre incubated for 15 mins followed by ATP acyl phosphate probe addition and measured after 10 mins by LC-MS/MS analysis; assay type: subcellular
Sequence of Serine/threonine-protein kinase Nek1 (Q96PY6 whole entry): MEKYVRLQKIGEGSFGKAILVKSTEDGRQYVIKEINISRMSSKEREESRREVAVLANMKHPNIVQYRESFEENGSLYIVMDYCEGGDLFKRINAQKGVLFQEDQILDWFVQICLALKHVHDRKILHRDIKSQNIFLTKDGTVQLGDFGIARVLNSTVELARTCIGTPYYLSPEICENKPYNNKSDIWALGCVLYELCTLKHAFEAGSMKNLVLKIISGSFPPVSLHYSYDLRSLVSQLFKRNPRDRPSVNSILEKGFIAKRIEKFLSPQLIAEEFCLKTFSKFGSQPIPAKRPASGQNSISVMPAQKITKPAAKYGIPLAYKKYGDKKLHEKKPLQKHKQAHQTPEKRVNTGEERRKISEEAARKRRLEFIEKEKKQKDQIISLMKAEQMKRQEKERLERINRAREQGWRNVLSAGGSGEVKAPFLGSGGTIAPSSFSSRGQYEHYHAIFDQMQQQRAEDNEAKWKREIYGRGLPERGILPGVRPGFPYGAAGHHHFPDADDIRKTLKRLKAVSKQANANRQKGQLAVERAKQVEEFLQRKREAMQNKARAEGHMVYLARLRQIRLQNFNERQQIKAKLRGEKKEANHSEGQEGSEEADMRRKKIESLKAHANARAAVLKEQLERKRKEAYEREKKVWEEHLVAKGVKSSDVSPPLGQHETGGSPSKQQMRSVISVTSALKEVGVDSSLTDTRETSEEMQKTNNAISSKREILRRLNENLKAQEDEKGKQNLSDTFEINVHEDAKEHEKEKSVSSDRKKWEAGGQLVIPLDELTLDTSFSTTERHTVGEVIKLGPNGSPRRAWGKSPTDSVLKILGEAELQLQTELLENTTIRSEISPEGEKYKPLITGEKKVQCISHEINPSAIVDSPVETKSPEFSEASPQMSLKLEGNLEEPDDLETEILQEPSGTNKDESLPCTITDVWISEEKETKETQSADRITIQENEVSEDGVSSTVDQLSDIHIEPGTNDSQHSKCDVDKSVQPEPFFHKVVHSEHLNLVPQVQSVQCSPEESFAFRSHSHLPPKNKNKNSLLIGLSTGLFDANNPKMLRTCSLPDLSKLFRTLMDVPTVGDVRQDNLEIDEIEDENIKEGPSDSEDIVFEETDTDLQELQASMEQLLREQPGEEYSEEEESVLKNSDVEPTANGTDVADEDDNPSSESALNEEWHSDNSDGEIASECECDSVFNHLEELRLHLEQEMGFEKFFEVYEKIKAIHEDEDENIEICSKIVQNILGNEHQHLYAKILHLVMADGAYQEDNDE

Sequence of Eukaryotic elongation factor 2 kinase (Homo sapiens) (O00418 whole entry): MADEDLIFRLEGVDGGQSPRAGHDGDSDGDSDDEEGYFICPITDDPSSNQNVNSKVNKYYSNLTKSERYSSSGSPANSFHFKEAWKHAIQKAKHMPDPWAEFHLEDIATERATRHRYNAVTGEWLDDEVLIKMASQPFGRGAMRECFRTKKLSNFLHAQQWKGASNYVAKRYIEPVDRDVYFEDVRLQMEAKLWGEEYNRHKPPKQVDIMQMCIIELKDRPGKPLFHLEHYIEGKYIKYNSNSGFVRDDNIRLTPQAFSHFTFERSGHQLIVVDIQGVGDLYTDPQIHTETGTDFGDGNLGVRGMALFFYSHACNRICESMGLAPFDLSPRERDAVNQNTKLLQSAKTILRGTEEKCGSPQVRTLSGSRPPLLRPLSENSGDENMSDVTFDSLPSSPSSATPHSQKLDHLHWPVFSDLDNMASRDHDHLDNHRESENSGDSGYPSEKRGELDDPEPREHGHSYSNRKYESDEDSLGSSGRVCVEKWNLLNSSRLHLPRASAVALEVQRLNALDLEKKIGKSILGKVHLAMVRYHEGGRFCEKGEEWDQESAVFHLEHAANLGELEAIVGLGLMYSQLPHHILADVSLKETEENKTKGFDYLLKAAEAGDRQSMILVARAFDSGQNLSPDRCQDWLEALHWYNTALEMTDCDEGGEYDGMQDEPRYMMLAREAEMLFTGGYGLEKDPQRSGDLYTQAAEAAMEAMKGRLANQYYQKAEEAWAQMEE
Sequence of Mitogen-activated protein kinase kinase kinase 8 (P41279 whole entry): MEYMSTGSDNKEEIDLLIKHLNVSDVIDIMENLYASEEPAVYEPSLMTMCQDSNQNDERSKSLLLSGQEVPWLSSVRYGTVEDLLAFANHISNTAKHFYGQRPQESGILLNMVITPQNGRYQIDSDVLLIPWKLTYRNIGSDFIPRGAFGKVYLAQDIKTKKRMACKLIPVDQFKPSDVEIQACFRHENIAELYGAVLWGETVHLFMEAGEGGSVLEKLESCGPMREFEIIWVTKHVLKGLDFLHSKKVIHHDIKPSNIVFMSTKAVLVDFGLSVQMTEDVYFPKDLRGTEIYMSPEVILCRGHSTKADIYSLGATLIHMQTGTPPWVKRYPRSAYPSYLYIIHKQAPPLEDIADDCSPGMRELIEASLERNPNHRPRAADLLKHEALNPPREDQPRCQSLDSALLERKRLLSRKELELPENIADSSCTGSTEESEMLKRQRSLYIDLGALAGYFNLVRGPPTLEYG
Sequence of MAP/microtubule affinity-regulating kinase 3 (P27448 whole entry, looked up): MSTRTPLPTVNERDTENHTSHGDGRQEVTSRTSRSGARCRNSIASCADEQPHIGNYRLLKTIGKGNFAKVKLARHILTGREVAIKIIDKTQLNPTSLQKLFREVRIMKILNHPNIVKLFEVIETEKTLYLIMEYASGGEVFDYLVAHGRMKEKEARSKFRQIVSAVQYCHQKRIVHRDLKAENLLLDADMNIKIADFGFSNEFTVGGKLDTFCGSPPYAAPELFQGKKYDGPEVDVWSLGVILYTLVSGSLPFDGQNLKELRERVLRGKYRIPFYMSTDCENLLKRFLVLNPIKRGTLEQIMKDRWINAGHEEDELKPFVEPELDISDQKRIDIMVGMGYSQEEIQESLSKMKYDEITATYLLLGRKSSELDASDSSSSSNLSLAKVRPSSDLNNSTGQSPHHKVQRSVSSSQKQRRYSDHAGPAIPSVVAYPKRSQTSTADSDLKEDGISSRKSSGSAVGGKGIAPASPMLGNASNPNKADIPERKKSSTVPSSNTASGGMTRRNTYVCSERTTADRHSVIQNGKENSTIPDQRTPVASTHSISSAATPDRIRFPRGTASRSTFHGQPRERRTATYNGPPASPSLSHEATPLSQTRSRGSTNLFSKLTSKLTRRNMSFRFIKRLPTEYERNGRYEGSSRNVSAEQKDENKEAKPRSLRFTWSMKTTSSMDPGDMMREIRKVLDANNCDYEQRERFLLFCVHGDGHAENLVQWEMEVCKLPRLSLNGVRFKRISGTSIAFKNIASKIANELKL
Sequence of Tyrosine-protein kinase receptor UFO (Homo sapiens) (P30530 whole entry, the tested form may be a part): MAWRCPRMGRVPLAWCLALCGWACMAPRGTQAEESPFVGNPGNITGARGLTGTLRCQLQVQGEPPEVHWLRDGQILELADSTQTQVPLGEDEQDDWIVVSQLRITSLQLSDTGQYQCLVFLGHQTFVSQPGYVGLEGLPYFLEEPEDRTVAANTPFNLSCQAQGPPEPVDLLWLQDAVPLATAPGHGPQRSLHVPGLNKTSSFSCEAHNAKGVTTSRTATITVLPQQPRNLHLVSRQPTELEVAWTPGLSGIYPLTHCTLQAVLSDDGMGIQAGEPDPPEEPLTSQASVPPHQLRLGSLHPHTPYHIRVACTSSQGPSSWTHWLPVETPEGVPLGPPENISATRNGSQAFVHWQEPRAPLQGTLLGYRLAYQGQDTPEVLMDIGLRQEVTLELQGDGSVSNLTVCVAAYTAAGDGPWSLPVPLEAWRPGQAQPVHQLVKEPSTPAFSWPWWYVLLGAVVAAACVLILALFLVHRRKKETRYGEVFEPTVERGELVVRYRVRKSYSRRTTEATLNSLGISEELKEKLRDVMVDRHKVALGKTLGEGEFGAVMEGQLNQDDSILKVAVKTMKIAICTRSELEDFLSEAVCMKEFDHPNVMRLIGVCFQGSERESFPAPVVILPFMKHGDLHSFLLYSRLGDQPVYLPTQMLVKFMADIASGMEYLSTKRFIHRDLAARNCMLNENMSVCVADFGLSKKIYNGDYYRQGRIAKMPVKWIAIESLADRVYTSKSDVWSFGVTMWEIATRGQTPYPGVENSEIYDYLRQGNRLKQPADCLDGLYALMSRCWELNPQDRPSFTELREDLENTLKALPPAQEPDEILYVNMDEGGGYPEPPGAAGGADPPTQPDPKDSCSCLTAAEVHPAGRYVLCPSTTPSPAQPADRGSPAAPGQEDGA
Sequence of Ribosomal protein S6 kinase alpha-3 (P51812 whole entry, the tested form may be a part): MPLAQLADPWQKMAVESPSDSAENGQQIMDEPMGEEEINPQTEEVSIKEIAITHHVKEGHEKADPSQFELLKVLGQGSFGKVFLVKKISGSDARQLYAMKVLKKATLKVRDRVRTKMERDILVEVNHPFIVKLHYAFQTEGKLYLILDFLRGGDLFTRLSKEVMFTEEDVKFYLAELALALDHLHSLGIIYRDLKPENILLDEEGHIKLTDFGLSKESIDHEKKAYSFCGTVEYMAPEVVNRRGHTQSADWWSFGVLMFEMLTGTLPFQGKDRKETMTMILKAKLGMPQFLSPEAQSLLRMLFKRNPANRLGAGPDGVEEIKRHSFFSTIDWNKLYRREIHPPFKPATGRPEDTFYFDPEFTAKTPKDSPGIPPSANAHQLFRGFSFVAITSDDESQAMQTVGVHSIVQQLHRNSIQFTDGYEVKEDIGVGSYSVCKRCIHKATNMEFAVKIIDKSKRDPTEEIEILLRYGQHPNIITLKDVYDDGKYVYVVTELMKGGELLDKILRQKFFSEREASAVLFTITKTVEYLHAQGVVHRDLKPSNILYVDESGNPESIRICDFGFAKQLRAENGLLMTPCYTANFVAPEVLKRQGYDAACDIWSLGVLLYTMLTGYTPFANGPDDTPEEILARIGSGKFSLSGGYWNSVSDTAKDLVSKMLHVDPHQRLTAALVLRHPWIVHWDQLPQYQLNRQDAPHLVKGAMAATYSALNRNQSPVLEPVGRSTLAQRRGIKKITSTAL

Compound: CCOc1cc(N2CCC(O)CC2)ccc1Nc1ncc2c(n1)N(C)c1ccccc1C(=O)N2C
- pIC50 [1]: < 4.30
- inhibition [2]: 6.9%
- inhibition [3]: -8.8%
- inhibition [4]: -5.1%
- Activity [5]: 143 mM
- inhibition [6]: 8.2%
- inhibition [7]: 6.6%
- pIC50 [8]: < 4.30
- pIC50 [9]: < 4.30
- inhibition [10]: 1.5%
- inhibition [11]: 6.2%
- pIC50 [12]: < 4.30
